CYP2C19 inh = human CYP2C19 inhibition. CYP2C19 Supersomes, luciferin-H EGE luminescence, 30 min. inhibition, % at 5 µM. actives 21% (n = 96,000). P33261;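 active = CYP2C19 inhibition above a set limit at 5 µM in the primary screen, cut at about 50% in these data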
Target sequence (P33261 whole entry, looked up): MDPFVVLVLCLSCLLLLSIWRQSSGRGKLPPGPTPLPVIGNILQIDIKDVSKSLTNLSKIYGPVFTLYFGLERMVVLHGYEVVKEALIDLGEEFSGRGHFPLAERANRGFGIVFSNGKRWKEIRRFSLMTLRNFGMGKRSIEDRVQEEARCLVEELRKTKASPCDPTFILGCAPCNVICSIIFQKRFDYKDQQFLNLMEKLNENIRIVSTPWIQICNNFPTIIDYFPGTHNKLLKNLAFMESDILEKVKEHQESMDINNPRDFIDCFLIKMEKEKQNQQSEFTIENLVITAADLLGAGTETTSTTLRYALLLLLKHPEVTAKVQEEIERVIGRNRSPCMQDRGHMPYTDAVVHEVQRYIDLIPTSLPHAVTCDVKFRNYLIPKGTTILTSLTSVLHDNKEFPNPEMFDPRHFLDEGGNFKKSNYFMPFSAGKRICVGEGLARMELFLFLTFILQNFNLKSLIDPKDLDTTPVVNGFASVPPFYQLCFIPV
Rev-RRE block = HIV Rev-RRE protein-RNA interaction inhibition | actives 0.79% (n = 97,000) | inhibition, % at 8 µM | AID 704 | Rev peptide-RRE RNA binding, FRET;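 active = inhibition above the screen-wide mean plus 3 SD, cut at about 35% in these data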
Target sequence (P05866 whole entry, looked up): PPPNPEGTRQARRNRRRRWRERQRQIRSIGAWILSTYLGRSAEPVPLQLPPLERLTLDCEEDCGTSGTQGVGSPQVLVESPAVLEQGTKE
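System: Cy5-labelled duplex RRE RNA binding fluorescein-labelled HIV Rev peptide; Signal: fluorescein-to-Cy5 FRET, 480 nm excitation; Also added: labelled Rev peptide; Compound: one concentration, 8 µM nominal; Buffer or medium: HEPES pH 7.5 salt buffer with EDTA; Read-out: % inhibition of FRET ratio versus controls; Schedule: 5 min preincubation and 15 min binding, 25 °C.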
Cav3 T inh = inhibitors of human Cav3.2 T-type calcium channel; Cav3.2-expressing cells, Fluo-4 calcium fluorescence FDSS; stronger effect = lower value; B-score at 10 µM; O95180; actives 4% (n = 100,000);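 active = single-dose well whose peak fluorescence ratio is a statistical outlier from its plate by either plate-standardised score or position-corrected B-score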
CYP2C9 activ = CYP2C9 (human) activation | P11712 | recombinant CYP2C9, luciferin-H conversion, luminescence; stronger effect = higher value; factor 1 = untreated enzyme, 0 = blocked | activation factor at 5 µM | actives 1.4% (n = 96,000);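 active = activation factor of 2 or more for CYP2C9 at a 5 µM dose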
CYP2C19 act = activators of human cytochrome P450 2C19 | AID 1025 | recombinant CYP2C19, luciferin-H EGE luminescence; stronger effect = higher value; 0 = fully inhibited enzyme, 1 = untreated enzyme | 96,000 tested, under 10 active | P33261 | activation factor at 5 µM;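 active = activation factor of at least 2 at 5 µM in the primary screen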
CYP2C9 inh = inhibitors of human CYP2C9; CYP2C9 Supersomes, luciferin-H conversion, luminescence; inhibition, % at 5 µM; actives 20% (n = 96,000);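 active = blocking of liver enzyme CYP2C9 beyond about 50% at 5 µM, limit read from the data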
Hits are given with their value; i = inactive; nt = no result shown; [ ] = another dose, or the depositor's remark. Sampled rows, rich in hits. Any-hit rate of the full collection: about 27%.

SMILES	CYP2C19 inh	Rev-RRE block	Cav3 T inh	CYP2C9 activ	CYP2C19 act	CYP2C9 inh
O=C1CSC(c2ccccn2)N1c1ccc(Cl)c(Cl)c1 (configuration not stated)	63	i	i	i	i	i
Cc1cc(-c2cc(C(=O)NCc3ccccc3)on2)nc(NCC2CC2)n1	nt	nt	i	nt	nt	nt
O=C(c1cccn2c(=O)c3ccc(Cl)cc3nc12)N1CCN(Cc2ccc3c(c2)OCO3)CC1	i	i	i	i	i	70.5
CC(C)C(NC(=O)C1CCC(C(C)(C)C)CC1)C(=O)NCc1cccnc1 (configuration not stated)	52	i	i	i	i	51
Cc1cc(-n2c(C)cc(C(=O)CSc3nnnn3-c3ccccc3)c2C)no1	i	i	i	i	i	i
CCCCC(c1nnnn1CCOC)N1CCN(C(=O)c2ccco2)CC1 (configuration not stated)	80	nt	i	i	i	55
Nc1nc(C2CC2)c(Sc2sc(N)nc2C2CC2)s1	62.0	i	nt	i	i	i
CCOc1ccc(NC(=O)CCN2CCN(S(=O)(=O)c3ccc(Cl)cc3)CC2)cc1	72	i	i	i	i	73
COc1ccccc1CN1CCCC(C(=O)N(C)Cc2ccccc2)C1 (configuration not stated)	i	i	i	i	i	i
O=C(O)CCCCCCC1C(=O)NC(=O)N1CCC(O)C1CCCCC1 (configuration not stated)	nt	nt	i	nt	nt	nt
C/C(=N\OC(=O)c1ccc(C)cc1)c1sc(C)nc1C	i	i	i	i	i	i
Cc1nnc(SCC(=O)c2cc(C)n(-c3c(C)n(C)n(-c4ccccc4)c3=O)c2C)s1	i	nt	i	i	i	i
CCC(Sc1nc(-c2ccccc2)c(C#N)c(=O)[nH]1)C(=O)Nc1nnc(C)s1 (configuration not stated)	i	i	i	i	i	66.8
Cc1ccc(C(=O)CC(C(=O)O)c2cn(CCC#N)c3ccccc23)cc1 (configuration not stated)	i	i	i	i	i	i
N#CC1=C(SCC(=O)c2cc3ccccc3oc2=O)NC(=O)C(C#N)C12CCCC2 (configuration not stated)	52.0	112.6[fluorescence artefact?]	i	i	i	88.4
CCCn1c(SCc2nc3sc(C)c(C)c3c(=O)[nH]2)nc2ccccc2c1=O	i	i	i	i	i	66
O=C(C1CCN(S(=O)(=O)c2cccc3cccnc23)CC1)N1CCN(c2ccc(Cl)cc2)CC1	85	i	i	2.3	i	i
N#C/C(=C\c1ccccc1Cl)C(=O)NC(=O)Oc1ccccc1	i	i	i	i	i	i
CCCCOc1ccc(C(=O)NC)cc1	i	i	i	i	i	i
Cc1cc(NC(=O)CSc2ccc3ccccc3c2)no1	50	i	i	i	i	79
O=C(Nc1ncccc1Cl)C1COc2ccccc2O1 (configuration not stated)	i	i	i	i	i	i
C=CCNc1nc(SC)nc2ccsc12	i	i	i	2.3	i	i
Cc1sc2ncn(CCC(=O)O)c(=O)c2c1C	i	i	i	3.2	i	i
Cc1ccc(-c2cccc(NC(=O)C3C4C=CC(C4)C3C(=O)O)c2)o1 (configuration not stated)	i	i	i	i	i	i
Cc1nc2c(o1)CCc1ccccc1C2N1CCN(C)CC1 (configuration not stated)	i	i	i	i	i	i
SMILES	CYP2C19 inh	Rev-RRE block	Cav3 T inh	CYP2C9 activ	CYP2C19 act	CYP2C9 inh
O=S(=O)(c1cccs1)N1CN(Cc2cccs2)c2nc3ccccc3nc21	92.6	i	i	i	i	78.6
CNC(=O)NC(=O)CSc1ccc(NC(C)=O)cc1	i	i	i	i	i	i
C#CCOCCOCCOCCNc1nc(N2CCN(C(=O)C([C@@H](C)CC)n3cc(C(N)COC(=O)C(F)(F)F)nn3)CC2)nc(N2CCN(C(=O)[C@H](Cc3cc4ccccc4[nH]3)n3cc(C(N)CO)nn3)CC2)n1 (some centres not stated)	nt	nt	i	nt	nt	nt
O=S(=O)(NC1CCCc2ccccc21)c1cnc[nH]1 (configuration not stated)	68	nt	i	i	i	52
COc1ccc(NC(=O)C=C(C)C)cc1Cl	58	i	i	i	i	i
CCc1nc2ccccc2c(C(=O)OCC(=O)Nc2cccc(S(=O)(=O)N3CCOCC3)c2)c1C	i	i	i	i	i	i
O=C(OCc1ccccc1Cl)c1cccnc1Cl	i	i	i	i	i	i
Cc1ccc(NC2=C(N3CCCCC3)C(=O)c3ccccc3C2=O)cc1	i	i	i	i	i	i
CCOC(=O)N1CCC(N2C(=O)c3ccccc3C2Nc2c(C)cccc2C)CC1 (configuration not stated)	95	i	nt	i	i	94
Cc1n[nH]c(C)c1S(=O)(=O)N1CCCC(C(=O)N2CCc3ccccc32)C1 (configuration not stated)	62.2	i	i	i	i	i
CCOC(=O)CSc1nnc(CNC(=O)c2ccc(OC)c(OC)c2)n1C	i	i	i	i	i	i
O=S(=O)(Nc1nc(-c2sccc2Cl)cs1)c1cc(Cl)ccc1Cl	90	i	-7.1	i	i	99
Nc1ccc2nc(SCc3ccc([N+](=O)[O-])cc3)sc2c1	97	i	nt	i	i	59
O=C(Nc1nnc(-c2ccccc2Cl)o1)c1ccco1	i	i	i	i	i	93
CC(C)NC(=O)c1ccc(OC2CSC2)cc1	i	i	i	i	i	i
O=C(c1cc2ccccc2oc1=O)N1CCN(Cc2ccc3c(c2)OCO3)CC1	i	i	nt	i	i	i
CSc1ccc(/C=N/n2nnnc2N)cc1	i	nt	i	i	i	i
CC1=C(C(=O)OCCOC(C)C)C(c2cc3c(cc2Br)OCO3)C2=C(CCCC2=O)N1 (configuration not stated)	89	i	i	i	i	i
COC(=O)c1cc2sc(Cl)cc2n1CC(=O)Nc1ccc(OC)c(OC)c1OC	i	i	i	i	i	i
CCc1ccc(N2CCN(C(=O)c3ccc(OC)c(OC)c3)CC2)cc1	i	nt	i	i	i	i
COC(CNc1cc(=O)oc2ccccc12)OC	i	i	i	i	i	i
COc1ccc2nc(NC(=O)CN(C)S(=O)(=O)c3cccs3)sc2c1	80	i	i	i	i	62
O=C1CSC(=O)N1CC(O)COc1ccc(Cl)cc1 (configuration not stated)	54	i	i	i	i	i
C/C(=N/OC(=O)c1ccc(C)cc1)c1cccs1	i	i	i	i	i	i
O=C(NCc1ccc2c(c1)OCO2)C1CCCN1C(=O)Nc1cccc(F)c1 (configuration not stated)	nt	i	i	nt	nt	nt
SMILES	CYP2C19 inh	Rev-RRE block	Cav3 T inh	CYP2C9 activ	CYP2C19 act	CYP2C9 inh
Cc1ccsc1/C=N/NC(=O)c1c[nH]c2ccccc12	i	i	i	i	i	i
COc1cc(-c2nc3cnccn3c2Nc2ccc(C)cc2)ccc1O	79.6	i	i	i	i	54.8
O=C1NCCc2c1[nH]c1ccccc21	i	i	i	i	i	i
COc1ccccc1NC(=O)COC(=O)c1ccc(S(=O)(=O)NCc2ccco2)cc1	i	i	i	i	i	82.4
CCCCNC(=O)C(Cc1ccccc1)NS(=O)(=O)c1ccc2c(c1)c(=O)n(C)c(=O)n2C (configuration not stated)	i	i	i	i	i	i
COc1ccc(S(=O)(=O)N2CCCN(CC(=O)Nc3ccc(OC)c(Cl)c3)CC2)cc1	59	i	i	i	i	i
